What was measured:
[1] = Inhibition of HCV isolate HC-J4 NS5B deltaC21 polymerase; design: species or system Hepatitis C virus isolate HC-J4
In short: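 Inhibitor was preincubated 5 min, then 250 nM 5′-biotin-rU₁₂ primer, poly-rA template, UTP and ³H-UTP were added (5% DMSO). After 2 h, SPA beads/EDTA stop, then CsCl for 1 h, then scintillation count. IC50 by 4-parameter logistic fit.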

Hepatitis C virus = test: Antiviral activity against HCV 1b infected in human Huh7 cells after 46-50 hrs by luc/neo ET replicon assay; conditions: genotype 1b, Huh-7, 46-50 h
[2] = Cytotoxicity against human HuH7 cells; format: cell-based, Huh-7
In short: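 Huh-7 cells stably carrying luc/neo ET replicon, grown in DMEM with 10% fetal calf serum, seeded at 5 × 10³ cells/well. DMSO serial dilutions were added ~24 h after plating (final DMSO 1%), with exposure for 46–50 h. Luminescence vs log concentration was fitted to a 4-parameter logistic to give EC50 and CC50.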

SMILES	IC50 [1] [µM]	EC50 (Hepatitis C virus) [µM]	CC50 [2] [µM]
CC(C)CC[C@@]1(C)C(=O)C(C2=NS(=O)(=O)c3cc(NS(C)(=O)=O)ccc3N2)=C(O)c2cccn21	< 0.005	0.15	19.5
CC(C)CC[C@]1(C)C(=O)C(C2=NS(=O)(=O)c3cc(NS(C)(=O)=O)ccc3N2)=C(O)c2cccn21	0.15	4.9	170
CC(C)CCC1(C)C(=O)C(C2=NS(=O)(=O)c3cc(NS(C)(=O)=O)ccc3N2)=C(O)c2ccnn21 (centres undefined)	< 0.005	1.1	> 100
CS(=O)(=O)Nc1ccc2c(c1)S(=O)(=O)N=C(c1c(O)n3nccc3n(Cc3ccccc3)c1=O)N2	< 0.005	4	> 100
CC(C)CCn1c(=O)c(C2=NS(=O)(=O)c3cc(NS(C)(=O)=O)ccc3N2)c(O)n2nccc12	< 0.005	0.55	> 100
Cc1cc2n(CCC(C)C)c(=O)c(C3=NS(=O)(=O)c4cc(NS(C)(=O)=O)ccc4N3)c(O)n2n1	< 0.005	1.7	> 100
CC(C)CCn1c(=O)c(C2=NS(=O)(=O)c3cc(NS(C)(=O)=O)ccc3N2)c(O)n2ccnc12	< 0.005	0.55	> 1
CC(C)CCC1(C)C(=O)C(C2=NS(=O)(=O)c3cc(NS(C)(=O)=O)ccc3N2)=C(O)c2cncn21 (centres undefined)	< 0.005	6.6	> 100
CC(C)CCC1(C)C(=O)C(C2=NS(=O)(=O)c3cc(NS(C)(=O)=O)ccc3N2)=C(O)c2cccn21 (centres undefined)	< 0.005	0.23	> 100
CS(=O)(=O)Nc1ccc2c(c1)S(=O)(=O)N=C(c1c(O)n3nccc3n(Cc3ccc(F)cc3)c1=O)N2	< 0.005	12	> 100
CS(=O)(=O)Nc1ccc2c(c1)S(=O)(=O)N=C(c1c(O)n3nccc3n(CCc3ccc(F)cc3)c1=O)N2	0.018	> 100	> 100
CC(C)CCn1c(=O)c(C2=NS(=O)(=O)c3cc(NS(C)(=O)=O)ccc3N2)c(O)n2ncnc12	< 0.005	6.7	> 100
CC(C)CCn1c(=O)c(C2=NS(=O)(=O)c3cc(NS(C)(=O)=O)ccc3N2)c(O)n2nc(C3CC3)cc12	0.009	> 20	> 100

Reference: ChEMBL document CHEMBL1153628, “HCV NS5B polymerase inhibitors 2: Synthesis and in vitro activity of (1,1-dioxo-2H-[1,2,4]benzothiadiazin-3-yl) azolo[1,5-a]pyridine and azolo[1,5-a]pyrimidine derivatives” (Bioorg Med Chem Lett, 2009)
